Reference: ChEMBL document CHEMBL3739259, “Defining Key Structural Determinants for the Pro-osteogenic Activity of Flavonoids” (J Nat Prod, 2015)
Activity calls are given as the source filed them. The rule behind the calls is not given here.

Columns and labels:
MSC [1] = experiment: Induction of osteogenic differentiation in human MSC assessed as increase in ALP activity at 1 uM using p-NPP as substrate after 9 days by colorimetric method relative to control; format: functional
In short: (§1)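 ALP read on day 9 in passage-3 bone-marrow hMSCs cultured at high density in Os.D medium. Compound (1, 5 or 10 μM, 0.1% v/v DMSO final) was re-applied on days 0, 3 and 6. Colorimetric p-nitrophenyl phosphate method, normalised to time and cell number (pNP/min/20,000 cells). Expressed as % of untreated control; three independent triplicate experiments; one-way ANOVA versus vehicle.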

MSC [2] = experiment: (§2) Induction of osteogenic differentiation in human MSC assessed as increase in ALP activity at 5 uM using p-NPP as substrate after 9 days by colorimetric method relative to control; format: functional; in short: as §1
MSC [3] = experiment: (§3) Induction of osteogenic differentiation in human MSC assessed as increase in ALP activity at 10 uM using p-NPP as substrate after 9 days by colorimetric method relative to control; format: functional; in short: as §1
[4] = Cytotoxicity against human MSC assessed as cell viability at 1 uM measured on day 1 by alamar blue assay (reference value: 97 to 101%); details: MSC cells, read-out: Activity
[5] = Cytotoxicity against human MSC assessed as cell viability at 5 uM measured on day 1 by alamar blue assay (reference value: 97 to 101%); details: MSC cells, read-out: Activity
[6] = Cytotoxicity against human MSC assessed as cell viability at 10 uM measured on day 1 by alamar blue assay (reference value: 97 to 101%); details: MSC cells, read-out: Activity
[7] = Cytotoxicity against human MSC assessed as cell viability at 1 uM treated for 3 days measured on day 4 by alamar blue assay (reference value: 97 to 100%); details: MSC cells, read-out: Activity
[8] = Cytotoxicity against human MSC assessed as cell viability at 5 uM treated for 3 days measured on day 4 by alamar blue assay (reference value: 97 to 100%); details: MSC cells, read-out: Activity
[9] = Cytotoxicity against human MSC assessed as cell viability at 10 uM treated for 3 days measured on day 4 by alamar blue assay (reference value: 97 to 100%); details: MSC cells, read-out: Activity
[10] = Cytotoxicity against human MSC assessed as cell viability at 1 uM treated for 6 days measured on day 7 by alamar blue assay (reference value: 96 to 101%); details: MSC cells, read-out: Activity
[11] = Cytotoxicity against human MSC assessed as cell viability at 5 uM treated for 6 days measured on day 7 by alamar blue assay (reference value: 96 to 101%); details: MSC cells, read-out: Activity
[12] = Cytotoxicity against human MSC assessed as cell viability at 10 uM treated for 6 days measured on day 7 by alamar blue assay (reference value: 96 to 101%); details: MSC cells, read-out: Activity
[13] = Cytotoxicity against human MSC assessed as decrease in cell number at 1 to 10 uM after 9 days by methylene blue staining based microscopy relative to control; details: 216 h
In short: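 Passage-3 bone-marrow hMSCs, high density in Os.D medium, dosed with 1, 5 or 10 μM compound (0.1% v/v DMSO final) on days 0, 3 and 6 with medium changes. Cell number measured on day 9 by methylene blue proliferation assay. Expressed as % of untreated control; three independent triplicate experiments, mean ± SEM, one-way ANOVA versus vehicle.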

[14] = as §3; format: functional; in short: as §1
[15] = Decrease in ALP activity in human MSC using p-NPP as substrate at 5 uM after 9 days by colorimetric method relative to control; format: functional; parameters: Activity: scale not given: the % may be the effect or the level left; in short: as §1
[16] = as §2; format: functional; in short: as §1
MSC [17] = experiment: Induction of osteogenic differentiation in human MSC assessed as increase in ALP activity using p-NPP as substrate after 9 days by colorimetric method; format: functional; in short: as §1
[18] = Decrease in ALP activity in human MSC using p-NPP as substrate at 10 uM after 9 days by colorimetric method relative to control; format: functional
In short: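 Passage-3 bone-marrow hMSCs from healthy donors, cultured at high density in osteogenic (Os.D) medium; compound given at days 0, 3 and 6 with media change every 3 days, final 0.1% (v/v) DMSO; vehicle, 50 nM calcitriol and untreated controls. Day-9 ALP by para-nitrophenyl phosphate colorimetry, normalised to time and cell number (methylene blue); % of untreated control, 3 independent triplicate experiments ± SEM.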

Structure (SMILES)	Activity (MSC [1])	Activity (MSC [2])	Activity (MSC [3])	viability at 1 day, 1 µM [4] [%]	viability at 1 day, 5 µM [5] [%]	viability at 1 day, 10 µM [6] [%]	viability at 72 h, 1 µM [7] [%]	viability at 72 h, 5 µM [8] [%]	viability at 72 h, 10 µM [9] [%]	viability at 144 h, 1 µM [10] [%]	viability at 144 h, 5 µM [11] [%]	viability at 144 h, 10 µM [12] [%]	fold change (FC) [13]	Activity [13]	Activity [14] [%]	Activity [15] [%]	fold change (FC) [16]	fold change (FC) [14]	Activity (MSC [17])	fold change (FC) [18]
COc1cc([C@@H]2CC(=O)c3c(O)cc(O)cc3O2)ccc1O	inactive	inactive	inactive	–	–	–	–	–	–	–	–	–	–	–	–	–	–	–	–	–
COc1ccc(-c2cc(=O)c3c(O)cc(O)cc3o2)cc1O	inactive	inactive	inactive	–	–	–	–	–	–	–	–	–	–	–	–	–	–	–	–	–
O=C1c2c(O)cc(O)cc2O[C@H](c2ccc(O)c(O)c2)[C@H]1O [(+)-TAXIFOLIN]	inactive	inactive	inactive	103	101	102	92	92	92	98	98	101	–	–	–	–	–	–	–	–
Oc1cc(O)c2c(c1)O[C@H](c1ccc(O)c(O)c1)[C@H](O)C2 [(-)-EPICATECHIN]	inactive	inactive	inactive	92	90	84	98	95	94	96	98	98	0.43	–	–	–	–	–	–	–
O=c1cc(-c2ccc(O)cc2)oc2cc(O)cc(O)c12 [APIGENIN]	inactive	inactive	inactive	98	102	98	101	99	98	96	97	94	–	Toxic	–	–	–	–	–	–
Oc1cc(O)c2c(c1)O[C@H](c1ccc(O)c(O)c1)[C@@H](O)C2 [CIANIDANOL]	inactive	inactive	inactive	105	104	104	94	92	93	97	98	98	–	–	–	–	–	–	–	–
O=C1C[C@@H](c2ccc(O)c(O)c2)Oc2cc(O)cc(O)c21 [ERIODICTYOL]	inactive	inactive	–	102	98	99	103	102	102	101	102	101	–	–	111	98	–	–	–	–
O=c1c(O)c(-c2ccc(O)c(O)c2)oc2cc(O)ccc12 [FISETIN]	inactive	–	–	98	98	86	96	97	95	98	97	96	–	Toxic	–	–	1.52	1.32	–	–
O=c1cc(-c2ccccc2)oc2ccccc12 [FLAVONE]	inactive	inactive	inactive	102	103	106	93	93	92	100	102	98	–	Toxic	–	–	–	–	–	–
O=c1c(O)c(-c2ccccc2)oc2cc(O)cc(O)c12 [GALANGIN]	inactive	–	–	105	105	104	94	91	91	99	97	97	–	–	–	–	1.52	1.32	Dose-dependent effect	–
COc1cc(-c2oc3cc(O)cc(O)c3c(=O)c2O)ccc1O [ISORHAMNETIN]	inactive	–	–	105	107	108	93	92	91	98	100	97	–	Toxic	–	–	1.52	1.32	–	–
O=c1cc(-c2ccc(O)c(O)c2)oc2cc(O)cc(O)c12 [LUTEOLIN]	inactive	–	–	100	96	93	99	96	94	97	94	96	–	Toxic	–	–	–	–	–	0.59
O=C1C[C@@H](c2ccc(O)cc2)Oc2cc(O)cc(O)c21 [NARINGENIN]	inactive	inactive	–	104	105	105	101	104	106	100	102	103	–	–	–	–	–	1.53	–	–
O=C(CCc1ccc(O)cc1)c1c(O)cc(O)cc1O [PHLORETIN]	inactive	inactive	inactive	106	105	106	93	93	95	97	98	100	–	–	–	–	–	–	–	–
O=c1c(O)c(-c2ccc(O)c(O)c2)oc2cc(O)cc(O)c12 [QUERCETIN]	inactive	–	–	101	100	89	98	100	101	103	104	101	–	Toxic	–	–	1.52	1.32	–	–
Oc1ccc(/C=C/c2cc(O)cc(O)c2)cc1 [RESVERATROL]	inactive	inactive	inactive	99	101	98	100	100	100	96	97	97	–	Toxic	–	–	–	–	–	–
COc1ccc(-c2oc3cc(O)cc(O)c3c(=O)c2O)cc1O [TAMARIXETIN]	inactive	–	–	105	102	102	97	97	93	94	96	93	–	Toxic	–	–	1.52	1.32	Dose-dependent effect	–
